In assay [1] the target is T1, Adenosine receptor A2a (Rattus norvegicus, UniProt P30543). The experiment in a line: Inhibition of [3H]NECA binding to adenosine A2a receptor. The essentials: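 Competition binding on rat brain striatal membranes as the A2A source. Where no Ki was reached, percent inhibition of radioligand binding was reported at 1 or 10 µM test compound.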
Assay [2] has as its target T2, Adenosine receptor A1 (Rattus norvegicus, UniProt P25099).
T2 sequence (P25099 whole entry): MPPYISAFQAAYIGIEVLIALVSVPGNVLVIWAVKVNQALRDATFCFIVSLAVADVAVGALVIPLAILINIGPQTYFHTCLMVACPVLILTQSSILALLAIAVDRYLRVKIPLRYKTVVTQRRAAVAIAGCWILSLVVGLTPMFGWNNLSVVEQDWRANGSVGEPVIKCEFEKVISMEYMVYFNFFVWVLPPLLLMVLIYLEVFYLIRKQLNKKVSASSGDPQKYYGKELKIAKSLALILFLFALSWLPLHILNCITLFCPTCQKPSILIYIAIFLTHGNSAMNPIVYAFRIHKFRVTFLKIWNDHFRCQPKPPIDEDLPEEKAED
Nature of the assay: Inhibition of [3H]R-PIA binding to adenosine A1 receptor. A digest of the protocol: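 Competition binding on rat brain cortical membranes as the A1 source. Where no Ki was reached, percent inhibition of radioligand binding was reported at 1 or 10 µM test compound.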

Assay [3] addresses T3, Adenosine receptor A3 (Homo sapiens, UniProt P0DMS8).
T3 sequence (P0DMS8 whole entry): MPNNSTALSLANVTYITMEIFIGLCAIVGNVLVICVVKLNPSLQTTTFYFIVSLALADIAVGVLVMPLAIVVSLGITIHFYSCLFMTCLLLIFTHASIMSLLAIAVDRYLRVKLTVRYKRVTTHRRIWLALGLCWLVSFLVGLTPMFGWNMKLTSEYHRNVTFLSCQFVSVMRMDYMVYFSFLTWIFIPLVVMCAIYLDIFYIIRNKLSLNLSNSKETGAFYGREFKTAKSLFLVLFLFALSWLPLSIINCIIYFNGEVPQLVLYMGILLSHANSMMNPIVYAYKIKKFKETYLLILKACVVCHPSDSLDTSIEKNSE
Nature of the assay: Inhibition of [3H]PSB-11 binding to adenosine A3 receptor.

In assay [4] the target is T2, Adenosine receptor A1. The experiment in a line: Inhibition of [3H]CCPA binding to adenosine A1 receptor. The essentials: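 Radioligand competition assay; rat brain cortical membranes as the receptor source.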
Assay [5] has as its target T4, Adenosine receptor A2b (Homo sapiens, UniProt P29275).
T4 sequence (P29275 whole entry): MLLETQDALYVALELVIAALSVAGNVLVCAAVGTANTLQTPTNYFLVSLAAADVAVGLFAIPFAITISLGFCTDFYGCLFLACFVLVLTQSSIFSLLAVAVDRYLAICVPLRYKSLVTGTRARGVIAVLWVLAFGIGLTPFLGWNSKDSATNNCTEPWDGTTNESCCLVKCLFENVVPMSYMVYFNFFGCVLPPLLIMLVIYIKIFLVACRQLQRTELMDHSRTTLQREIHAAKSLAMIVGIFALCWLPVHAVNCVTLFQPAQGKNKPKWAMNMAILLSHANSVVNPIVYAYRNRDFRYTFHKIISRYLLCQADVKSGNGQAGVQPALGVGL
Nature of the assay: Inhibition of [3H]PSB-298 binding to adenosine A2b receptor.

Assay [6] deals with T1, Adenosine receptor A2a. The experiment in a line: Inhibition of [3H]MSX-2 binding to adenosine A2a receptor.
The target of assay [7] is T5, Adenosine receptor A3 (Homo sapiens) (UniProt P0DMS8).
T5 sequence (whole entry): T3 sequence (P0DMS8 whole entry)
Nature of the assay: Percent inhibition of [3H]PSB-11 binding to adenosine A3 receptor at 10 uM. A digest of the protocol:
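Radioligand competition assay; membranes from HEK cells stably expressing the human receptor. Percent inhibition of radioligand binding is reported at the stated test concentration.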

The target of assay [8] is T4, Adenosine receptor A2b. The experiment in a line: Inhibition of [3H]ZM-241380 binding to adenosine A2b receptor.
The target of assay [9] is T6, Adenosine receptor A2b (Homo sapiens) (UniProt P29275).
T6 sequence (whole entry): T4 sequence (P29275 whole entry)
The experiment in a line: Percent inhibition of [3H]PSB-298 binding to adenosine A2b receptor at 10 uM. The essentials: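 Radioligand competition assay; membranes from CHO cells stably expressing the human receptor. Percent inhibition of radioligand binding is reported at the stated test concentration.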

Each structure is given as a SMILES string.

T1 sequence (P30543 whole entry): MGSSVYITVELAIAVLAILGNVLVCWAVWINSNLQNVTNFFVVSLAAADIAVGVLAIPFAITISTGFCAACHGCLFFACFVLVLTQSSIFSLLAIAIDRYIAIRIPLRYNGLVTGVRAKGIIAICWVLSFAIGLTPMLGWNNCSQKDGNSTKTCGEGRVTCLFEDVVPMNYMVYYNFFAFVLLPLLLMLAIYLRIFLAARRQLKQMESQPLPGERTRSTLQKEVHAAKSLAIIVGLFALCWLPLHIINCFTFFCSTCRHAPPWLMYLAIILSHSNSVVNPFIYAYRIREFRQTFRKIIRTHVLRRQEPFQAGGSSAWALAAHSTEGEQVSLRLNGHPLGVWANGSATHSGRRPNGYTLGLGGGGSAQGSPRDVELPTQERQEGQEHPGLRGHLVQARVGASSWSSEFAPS

`CCCn1c(=O)c2[nH]c(C3CCCC3)nc2n(Cc2ccccc2)c1=O`: the Ki was 511 nM in [1], 8.7 nM in assay [2] and 54.6 nM in assay [3].
`CCCn1c(=O)c2nc(C3CC(C)(C)N([O])C(C)(C)C3)[nH]c2n(CCC)c1=O`: the inhibition constant (Ki) in assay [4] was 160 nM; in assay [5], above 10 µM; in assay [6], 6.75 µM; in assay [3], around 10000 nM.
Consider `CCCn1c(=O)c2nc(C3=CC(C)(C)N([O])C3(C)C)[nH]c2n(CCC)c1=O`, for which the Ki in [4] is 8.23 nM; in assay [5], 3.1 µM; in assay [6], 3.8 µM; in [3] it was around 10000 nM. For the same compound, in assay [7], the inhibition turned out to be 47%.
Regarding `CCCCn1c(=O)[nH]c2[nH]c(-c3ccc(OCC(=O)Nc4ccc(CC(=O)O)cc4)cc3)nc2c1=O`, the Ki in assay [4] worked out at 41 nM; in assay [8], 5.3 nM; in assay [6], 0.479 µM; in [3], 676 nM.
Regarding `CCCn1c(=O)c2nc(C3CCCC3)[nH]c2n(CC2=CC(C)(C)N([O])C2(C)C)c1=O`, the Ki was 5.47 nM in assay [4], above 1 µM in [5], 8.78 µM in [6] and 1700 nM in assay [3]. Also, the inhibition in assay [9] is 23%.

The values above are taken from ChEMBL document CHEMBL1142739, “Development of spin-labeled probes for adenosine receptors” (J Med Chem, 2005).
